In ChEMBL document CHEMBL1149822, “Synthesis, antimicrobial and anti-inflammatory activities of some 1,2,4-triazolo[3,4-b][1,3,4]thiadiazoles and 1,2,4-triazolo[3,4-b][1,3,4]thiadiazines bearing trichlorophenyl moiety” (2008):
≈ marks a conversion by molar mass, not a printed value.

Legend:
Assay type in all cases: functional
[1] = test system: Escherichia coli; test: Antibacterial activity against Escherichia coli ATTC 25922 after 16 to 18 hrs by serial plate dilution method; details: ATCC25922
Procedure, shortened: (§1)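 Serial dilutions were made in Mueller-Hinton broth in tubes, adjusted to […] with phosphate buffer, and inoculated with a standardized bacterial suspension. Tubes were incubated at 37 °C for 16–18 h. MIC was taken as the lowest concentration with no visible growth.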

[2] = test system: Escherichia coli; test: microbe, parasite or virus in culture; details: ATCC25922, read-out: IZ
[3] = test system: Klebsiella pneumoniae; test: Antibacterial activity against Klebsiella pneumoniae after 16 to 18 hrs by serial plate dilution method; procedure, shortened: as §1
[4] = test system: Klebsiella pneumoniae; test: microbe, parasite or virus in culture; details: read-out: IZ
[5] = test system: Pseudomonas aeruginosa; test: Antibacterial activity against Pseudomonas aeruginosa ATTC 27853 after 16 to 18 hrs by serial plate dilution method; details: ATCC27853; procedure, shortened: as §1
[6] = test system: Pseudomonas aeruginosa; test: microbe, parasite or virus in culture; details: ATCC27853, read-out: IZ
[7] = test system: Staphylococcus aureus; test: Antibacterial activity against Staphylococcus aureus ATTC 25923 after 16 to 18 hrs by serial plate dilution method; procedure, shortened: as §1
[8] = test system: Staphylococcus aureus; test: Antibacterial activity against Staphylococcus aureus ATTC 25923 at […] ug/ml after 3 to 4 days; details: read-out: IZ
[9] = test system: Talaromyces marneffei; test: Antifungal activity against Penicillium marneffei by serial plate dilution method
Procedure, shortened: (§2)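 Agar of peptone 1 g, D-glucose 4 g and agar 2 g per 100 mL water, pH 5.7, was lawned with a fungal spore suspension in normal saline. The excess was decanted and plates were dried at 37 °C for 1 h. Wells were punched and compounds in DMSO were added, with a DMSO control. Plates were run in triplicate at 37 °C for 3–4 days, and the inhibition zone diameter was measured.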

[10] = test system: Talaromyces marneffei; test: Antifungal activity against Penicillium marneffei at […] ug/ml after 3 to 4 days; details: read-out: IZ
[11] = test system: Trichophyton mentagrophytes; test: Antifungal activity against Trichophyton mentagrophytes by serial plate dilution method
[12] = test system: Trichophyton mentagrophytes; test: Antifungal activity against Trichophyton mentagrophytes at […] ug/ml after 3 to 4 days; details: read-out: IZ
[13] = test system: Aspergillus flavus; test: Antifungal activity against Aspergillus flavus NCIM 524 by serial plate dilution method; procedure, shortened: as §2
[14] = test system: Aspergillus flavus; test: Antifungal activity against Aspergillus flavus NCIM 524 at […] ug/ml after 3 to 4 days; details: read-out: IZ
[15] = test system: Aspergillus fumigatus; test: Antifungal activity against Aspergillus fumigatus NCIM 902 by serial plate dilution method
[16] = test system: Aspergillus fumigatus; test: Antifungal activity against Aspergillus fumigatus NCIM 902 at […] ug/ml after 3 to 4 days; details: read-out: IZ
[17] = test system: Rattus norvegicus; test: Antiinflammatory activity against carrageenan-induced paw oedema in albino rat at 50 mg/kg, po relative to control
Procedure, shortened: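 Albino rats of 180–250 g were fasted 18 h and placed in groups of six. Samples were suspended in 2% w/v acacia mucilage, and the vehicle group served as control. 30 min after dosing, carrageenan (1 mg mL⁻¹, 0.1 mL) was injected subcutaneously into the right hind paw. Paw volume was measured immediately and at 3 h, and % oedema inhibition was calculated versus vehicle controls.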

[18] = test system: Escherichia coli; test: Antibacterial activity against Escherichia coli ATTC 25922 at 12 ug/ml after 3 to 4 days; details: ATCC25922, read-out: IZ
Procedure, shortened: (§3)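 Agar well diffusion. Plates were seeded with a bacterial suspension, the excess was decanted and plates were dried at 37 °C for 1 h. Wells were punched and compounds in DMSO were added, with DMSO wells as control. Plates were run in triplicate at 37 °C for 3–4 days and zones of inhibition were scored.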

[19] = test system: Staphylococcus aureus; test: Antibacterial activity against Staphylococcus aureus ATTC 25923 at 12 ug/ml after 3 to 4 days; details: read-out: IZ; procedure, shortened: as §3
[20] = test system: Trichophyton mentagrophytes; test: Antifungal activity against Trichophyton mentagrophytes at 12 ug/ml after 3 to 4 days; details: read-out: IZ; procedure, shortened: as §2
[21] = test system: Aspergillus flavus; test: Antifungal activity against Aspergillus flavus NCIM 524 at 12 ug/ml after 3 to 4 days; details: read-out: IZ; procedure, shortened: as §2
[22] = test system: Klebsiella pneumoniae; test: Antibacterial activity against Klebsiella pneumoniae at 12 ug/ml after 3 to 4 days; details: read-out: IZ; procedure, shortened: as §3
[23] = test system: Pseudomonas aeruginosa; test: Antibacterial activity against Pseudomonas aeruginosa ATTC 27853 at 12 ug/ml after 3 to 4 days; details: ATCC27853, read-out: IZ; procedure, shortened: as §3
[24] = test system: Talaromyces marneffei; test: Antifungal activity against Penicillium marneffei at 12 ug/ml after 3 to 4 days; details: read-out: IZ; procedure, shortened: as §2

| SMILES | MIC [1] [µg/mL] | zone of inhibition at 6.25 µg/mL [2] [mm] | MIC [3] [µg/mL] | zone of inhibition at 6.25 µg/mL [4] [mm] | MIC [5] [µg/mL] | zone of inhibition at 6.25 µg/mL [6] [mm] | MIC [7] [µg/mL] | zone of inhibition at 6.25 µg/mL [8] [mm] | MIC [9] [µg/mL] | zone of inhibition at 6.25 µg/mL [10] [mm] | MIC [11] [µg/mL] | zone of inhibition at 6.25 µg/mL [12] [mm] | MIC [13] [µg/mL] | zone of inhibition at 6.25 µg/mL [14] [mm] | MIC [15] [µg/mL] | zone of inhibition at 6.25 µg/mL [16] [mm] | inhibition in vivo at 50 mg/kg [17] [%] | zone of inhibition at 12 µg/mL [20] [mm] | zone of inhibition at 12 µg/mL [21] [mm] | also measured |
| --- | --- | --- | --- | --- | --- | --- | --- | --- | --- | --- | --- | --- | --- | --- | --- | --- | --- | --- | --- | --- |
| Clc1ccc(C2=Nn3c(nnc3-c3cc(Cl)cc(Cl)c3Cl)SC2)cc1 | 6.25 (≈ 14.5 µM) | 16 | 6.25 (≈ 14.5 µM) | 16 | 6.25 (≈ 14.5 µM) | 16 | 6.25 (≈ 14.5 µM) | 16 | 6.25 (≈ 14.5 µM) | 16 | 6.25 (≈ 14.5 µM) | 16 | 6.25 (≈ 14.5 µM) | 16 | 6.25 (≈ 14.5 µM) | 16 | 30.6 | – | – | – |
| Cc1ccc(-c2nn3c(-c4cc(Cl)cc(Cl)c4Cl)nnc3s2)cc1 | 12 (≈ 30.3 µM) | – | 6.25 (≈ 15.8 µM) | 16 | 6.25 (≈ 15.8 µM) | 16 | 12 (≈ 30.3 µM) | – | 6.25 (≈ 15.8 µM) | 16 | 12 (≈ 30.3 µM) | – | 12 (≈ 30.3 µM) | – | 6.25 (≈ 15.8 µM) | 16 | 22.6 | 11 | 11 | zone of inhibition at 12 µg/mL [18]: 11 mm; zone of inhibition at 12 µg/mL [19]: 11 mm |
| Clc1cc(Cl)cc(-c2nn3c(-c4cc(Cl)cc(Cl)c4Cl)nnc3s2)c1 | 6.25 (≈ 13.9 µM) | 16 | 6.25 (≈ 13.9 µM) | 16 | 6.25 (≈ 13.9 µM) | 16 | 6.25 (≈ 13.9 µM) | 16 | 6.25 (≈ 13.9 µM) | 16 | 6.25 (≈ 13.9 µM) | 16 | 6.25 (≈ 13.9 µM) | 16 | 6.25 (≈ 13.9 µM) | 16 | – | – | – | – |
| Clc1cc(Cl)c(Cl)c(-c2nnc3sc(COc4ccccc4)nn23)c1 | 6.25 (≈ 15.2 µM) | 16 | 6.25 (≈ 15.2 µM) | 16 | 6.25 (≈ 15.2 µM) | 16 | 6.25 (≈ 15.2 µM) | 16 | 6.25 (≈ 15.2 µM) | 16 | 12 (≈ 29.1 µM) | – | 12 (≈ 29.1 µM) | – | 6.25 (≈ 15.2 µM) | 16 | – | 11 | 11 | – |
| Cc1ccc(C2=Nn3c(nnc3-c3cc(Cl)cc(Cl)c3Cl)SC2)cc1 | 6.25 (≈ 15.3 µM) | 16 | 12 (≈ 29.3 µM) | – | 12 (≈ 29.3 µM) | – | 6.25 (≈ 15.3 µM) | 16 | 6.25 (≈ 15.3 µM) | 16 | 6.25 (≈ 15.3 µM) | 16 | 6.25 (≈ 15.3 µM) | 16 | 6.25 (≈ 15.3 µM) | 16 | 19.4 | – | – | zone of inhibition at 12 µg/mL [22]: 11 mm; zone of inhibition at 12 µg/mL [23]: 11 mm |
| Clc1cc(Cl)c(Cl)c(-c2nnc3sc(-c4ccncc4)nn23)c1 | 6.25 (≈ 16.3 µM) | 16 | 6.25 (≈ 16.3 µM) | 16 | 6.25 (≈ 16.3 µM) | 16 | 6.25 (≈ 16.3 µM) | 16 | 6.25 (≈ 16.3 µM) | 16 | 6.25 (≈ 16.3 µM) | 16 | 6.25 (≈ 16.3 µM) | 16 | 6.25 (≈ 16.3 µM) | 16 | 11.3 | – | – | – |
| Clc1cc(Cl)c(Cl)c(-c2nnc3n2N=C(c2ccccc2)CS3)c1 | 12 (≈ 30.3 µM) | – | 6.25 (≈ 15.8 µM) | 16 | 6.25 (≈ 15.8 µM) | 16 | 12 (≈ 30.3 µM) | – | 12 (≈ 30.3 µM) | – | 12 (≈ 30.3 µM) | – | 12 (≈ 30.3 µM) | – | 6.25 (≈ 15.8 µM) | 16 | – | 11 | 11 | zone of inhibition at 12 µg/mL [18]: 11 mm; zone of inhibition at 12 µg/mL [19]: 11 mm; zone of inhibition at 12 µg/mL [24]: 11 mm |
